Source: PMC4811700 (European journal of medicinal chemistry, 2016)
Each block holds one compound with its values, some of them ahead of it.

Columns and labels:
Mcl-1 = Mcl-1 (Homo sapiens, UniProt Q07820); assay: Fluorescence polarization competition assay; assay type: binding; details: for change in experimental free energy of binding to Mcl-1: relative to the preceding compound in the series 3b, 3a, 3bi, 3bl; for binding affinity to Mcl-1 in vitro: data not shown
Mcl-1^172-327 = Mcl-1^172-327 (Homo sapiens, UniProt Q07820); assay: NMR 1H,15N-HSQC with 15N-labeled Mcl-1; assay type: binding; details: 131 μM 15N-labeled Mcl-1, 182 μM compound
Procedure, shortened: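 2D 1H,15N-fast HSQC collected at 25 °C, 800 MHz, with and without compound. Buffer: 20 mM HEPES pH 6.8, 50 mM NaCl, 3 mM DTT, 20% D2O, 5% d6-DMSO. Backbone amide shift changes monitored.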

Mcl-1, sequence (Q07820 172-327): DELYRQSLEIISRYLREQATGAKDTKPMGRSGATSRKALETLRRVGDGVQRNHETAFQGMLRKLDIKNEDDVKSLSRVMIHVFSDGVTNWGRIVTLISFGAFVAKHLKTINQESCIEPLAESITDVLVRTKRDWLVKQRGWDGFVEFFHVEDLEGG
Mcl-1^172-327, sequence (Q07820 172-327): as above

SMILES: CC(C)CN(c1ccc(OC(C)C)cc1)S(=O)(=O)c1cc(C(=O)O)c(O)c2ccccc12 [Compound 3ba, 1-Hydroxy-4-(N-isobutyl-N-(4-isopropoxyphenyl)sulfamoyl)-2-naphthoic acid]
interaction with Mcl-1 by HSQC chemical shift perturbation (Mcl-1^172-327): direct interaction

SMILES: Cc1cc(Oc2ccc(N(Cc3ccccc3)S(=O)(=O)c3cc(C(=O)O)c(O)c4ccccc34)cc2)cc(C)c1Cl [Compound 3bl, 4-(N-Benzyl-N-(4-(4-chloro-3,5-dimethylphenoxy)phenyl)sulfamoyl)-1-hydroxy-2-naphthoic acid]
change in experimental free energy of binding to Mcl-1 (Mcl-1): -0.8 kcal/mol

SMILES: CC(=O)OCOC(=O)c1cc(S(=O)(=O)N(CC(C)C)c2ccc(OC(C)C)cc2)c2ccccc2c1O [Compound 14, Acetoxymethyl 1-hydroxy-4-(N-isobutyl-N-(4-isopropoxyphenyl)sulfamoyl)-2-naphthoate]
binding affinity to Mcl-1 in vitro (Mcl-1): no binding affinity

SMILES: COC(=O)c1cc(S(=O)(=O)N(CC(C)C)c2ccc(OC(C)C)cc2)c2ccccc2c1O [Compound 13, Methyl 1-hydroxy-4-(N-isobutyl-N-(4-isopropoxyphenyl)sulfamoyl)-2-naphthoate]
binding affinity to Mcl-1 in vitro (Mcl-1): no binding affinity

SMILES: O=C(O)c1cc(S(=O)(=O)NCC2CCCCC2)c2ccccc2c1O [Compound 3g, 4-(N-(Cyclohexylmethyl)sulfamoyl)-1-hydroxy-2-naphthoic acid]
fold improvement in Mcl-1 inhibitory activity (Mcl-1; relative to unsubstituted benzylic amine derivative 3c): 8 fold

More lines, now with the values ahead:

fold reduction in Mcl-1 activity (Mcl-1; methylation of hydroxyl group, relative to 3ca): ~40 fold
SMILES: COc1c(C(=O)O)cc(S(=O)(=O)N(CC(C)C)c2ccc(Br)cc2)c2ccccc12 [Compound 12, 4-(N-(4-Bromophenyl)-N-isobutylsulfamoyl)-1-methoxy-2-naphthoic acid]

change in experimental free energy of binding to Mcl-1 (Mcl-1): -2.1 kcal/mol
SMILES: O=C(O)c1cc(S(=O)(=O)Nc2ccc(Br)cc2)c2ccccc2c1O [Compound 3a, 4-(N-(4-bromophenyl)sulfamoyl)-1-hydroxy-2-naphthoic acid]

change in experimental free energy of binding to Mcl-1 (Mcl-1): -1.9 kcal/mol
SMILES: Cc1cc(Oc2ccc(NS(=O)(=O)c3cc(C(=O)O)c(O)c4ccccc34)cc2)cc(C)c1Cl [Compound 3bi, 4-(N-(4-(4-Chloro-3,5-dimethylphenoxy)phenyl)sulfamoyl)-1-hydroxy-2-naphthoic acid]
